According to ChEMBL document CHEMBL4689842, “EUbOPEN Chemogenomics Library wave 1” (2021):

Tested on: U2OS
Assay: Multiplex assay against U2OS
Type: toxicity, cell-based
Settings: human
How it was run: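 Cells were classed with CellPathfinder machine-learning gating, first as Hoechst high-intensity objects or normal cells, then (normal cells) as healthy, pyknosed or fragmented nuclei, and finally (pyknosed cells) as mitotic or apoptotic. Staining of live cells at seeding used Hoechst33342, BioTracker Green Microtubule Cytoskeleton Dye, MitoTracker Red and Annexin V Alexa Fluor 680, with imaging on a CQ1 microscope at 37°C and 5% CO2 after compound addition. Tubulin, mitochondrial-mass and membrane-permeability phenotypes are per cents of healthy-nucleus cells.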

[1] = 12 h, 1 µM, compound concentration 1 uM, replicate 1
[2] = 12 h, 1 µM, compound concentration 1 uM, replicate 2
[3] = 12 h, 10 µM, compound concentration 10 uM, replicate 1
[4] = 12 h, 10 µM, compound concentration 10 uM, replicate 2
[5] = 24 h, 1 µM, compound concentration 1 uM, replicate 1
[6] = 24 h, 1 µM, compound concentration 1 uM, replicate 2
[7] = 24 h, 10 µM, compound concentration 10 uM, replicate 1
[8] = 24 h, 10 µM, compound concentration 10 uM, replicate 2
[9] = 48 h, 1 µM, compound concentration 1 uM, replicate 1
[10] = 48 h, 1 µM, compound concentration 1 uM, replicate 2
[11] = 48 h, 10 µM, compound concentration 10 uM, replicate 1
[12] = 48 h, 10 µM, compound concentration 10 uM, replicate 2

For `CN1CCN(Cc2ccc(Nc3ncc(Cl)c(Nc4ccccc4S(=O)(=O)N(C)C)n3)cc2)CC1` [DUBERMATINIB], the “Population Apoptotic (%)” value [1] was 73%, the “Population Fragmented Nuclei (%)” value [1] was 20% and the “Population Healthy Nuclei (%)” value [1] was 51%. The “Population Hoechst High Intensity Objects (%)” value [1] was 11%, the “Population Membrane Permeable-Phenotype (%)” value [1] was 6% and the “Population Mitochondria Different-Phenotype (%)” value [1] was 9%. The “Population Mitotic Cells (%)” value [1] was 26%, the “Population Normal (%)” value [1] was 88% and the “Population Pyknosed Nuclei (%)” value [1] was 27%. The “Population Tubulin-Different-Phenotype (%)” value [1] was 6%, the “Total Cell Count” value [1] was 172 and the “Population Apoptotic (%)” value [2] was 100%. The “Population Fragmented Nuclei (%)” value [2] was 13%, the “Population Healthy Nuclei (%)” value [2] was 83% and the “Population Hoechst High Intensity Objects (%)” value [2] was 10%. The “Population Membrane Permeable-Phenotype (%)” value [2] was 4%, the “Population Mitochondria Different-Phenotype (%)” value [2] was 16% and the “Population Mitotic Cells (%)” value [2] was 0%. The “Population Normal (%)” value [2] was 89%, the “Population Pyknosed Nuclei (%)” value [2] was 2% and the “Population Tubulin-Different-Phenotype (%)” value [2] was 11%. For the same compound, the “Total Cell Count” value [2] was 65, the “Population Apoptotic (%)” value [3] was 78% and the “Population Fragmented Nuclei (%)” value [3] was 25%. For the same compound, the “Population Healthy Nuclei (%)” value [3] was 44%, the “Population Hoechst High Intensity Objects (%)” value [3] was 12% and the “Population Membrane Permeable-Phenotype (%)” value [3] was 9%. The “Population Mitochondria Different-Phenotype (%)” value [3] was 40%, the “Population Mitotic Cells (%)” value [3] was 21% and the “Population Normal (%)” value [3] was 87%. The “Population Pyknosed Nuclei (%)” value [3] was 29%, the “Population Tubulin-Different-Phenotype (%)” value [3] was 28% and the “Total Cell Count” value [3] was 140. The “Population Apoptotic (%)” value [4] was 73%, the “Population Fragmented Nuclei (%)” value [4] was 45% and the “Population Healthy Nuclei (%)” value [4] was 31%. The “Population Hoechst High Intensity Objects (%)” value [4] was 9%, the “Population Membrane Permeable-Phenotype (%)” value [4] was 28% and the “Population Mitochondria Different-Phenotype (%)” value [4] was 38%. For the same compound, the “Population Mitotic Cells (%)” value [4] was 26%, the “Population Normal (%)” value [4] was 90% and the “Population Pyknosed Nuclei (%)” value [4] was 22%. The “Population Tubulin-Different-Phenotype (%)” value [4] was 42%, the “Total Cell Count” value [4] was 91 and the “Population Apoptotic (%)” value [5] was 88%. For the same compound, the “Population Fragmented Nuclei (%)” value [5] was 29%, the “Population Healthy Nuclei (%)” value [5] was 45% and the “Population Hoechst High Intensity Objects (%)” value [5] was 10%. The “Population Membrane Permeable-Phenotype (%)” value [5] was 11%, the “Population Mitochondria Different-Phenotype (%)” value [5] was 14% and the “Population Mitotic Cells (%)” value [5] was 11%. The “Population Normal (%)” value [5] was 90%, the “Population Pyknosed Nuclei (%)” value [5] was 25% and the “Population Tubulin-Different-Phenotype (%)” value [5] was 4%. For the same compound, the “Total Cell Count” value [5] was 188, the “Population Apoptotic (%)” value [6] was 0% and the “Population Fragmented Nuclei (%)” value [6] was 11%. For the same compound, the “Population Healthy Nuclei (%)” value [6] was 83%, the “Population Hoechst High Intensity Objects (%)” value [6] was 6% and the “Population Membrane Permeable-Phenotype (%)” value [6] was 4%. For the same compound, the “Population Mitochondria Different-Phenotype (%)” value [6] was 36%, the “Population Mitotic Cells (%)” value [6] was 100% and the “Population Normal (%)” value [6] was 93%. The “Population Pyknosed Nuclei (%)” value [6] was 4%, the “Population Tubulin-Different-Phenotype (%)” value [6] was 14% and the “Total Cell Count” value [6] was 70. For the same compound, the “Population Apoptotic (%)” value [7] was 84%, the “Population Fragmented Nuclei (%)” value [7] was 38% and the “Population Healthy Nuclei (%)” value [7] was 24%. For the same compound, the “Population Hoechst High Intensity Objects (%)” value [7] was 19%, the “Population Membrane Permeable-Phenotype (%)” value [7] was 4% and the “Population Mitochondria Different-Phenotype (%)” value [7] was 45%. The “Population Mitotic Cells (%)” value [7] was 15%, the “Population Normal (%)” value [7] was 80% and the “Population Pyknosed Nuclei (%)” value [7] was 37%. For the same compound, the “Population Tubulin-Different-Phenotype (%)” value [7] was 22%, the “Total Cell Count” value [7] was 150 and the “Population Apoptotic (%)” value [8] was 95%. The “Population Fragmented Nuclei (%)” value [8] was 30%, the “Population Healthy Nuclei (%)” value [8] was 33% and the “Population Hoechst High Intensity Objects (%)” value [8] was 14%. The “Population Membrane Permeable-Phenotype (%)” value [8] was 55%, the “Population Mitochondria Different-Phenotype (%)” value [8] was 55% and the “Population Mitotic Cells (%)” value [8] was 4%. The “Population Normal (%)” value [8] was 85%, the “Population Pyknosed Nuclei (%)” value [8] was 36% and the “Population Tubulin-Different-Phenotype (%)” value [8] was 65%. The “Total Cell Count” value [8] was 87, the “Population Apoptotic (%)” value [9] was 82% and the “Population Fragmented Nuclei (%)” value [9] was 29%. The “Population Healthy Nuclei (%)” value [9] was 44%, the “Population Hoechst High Intensity Objects (%)” value [9] was 8% and the “Population Membrane Permeable-Phenotype (%)” value [9] was 8%. The “Population Mitochondria Different-Phenotype (%)” value [9] was 28%, the “Population Mitotic Cells (%)” value [9] was 17% and the “Population Normal (%)” value [9] was 91%. The “Population Pyknosed Nuclei (%)” value [9] was 25%, the “Population Tubulin-Different-Phenotype (%)” value [9] was 11% and the “Total Cell Count” value [9] was 217. For the same compound, the “Population Apoptotic (%)” value [10] was 100%, the “Population Fragmented Nuclei (%)” value [10] was 16% and the “Population Healthy Nuclei (%)” value [10] was 78%. The “Population Mitochondria Different-Phenotype (%)” value [10] was 37%, the “Population Mitotic Cells (%)” value [10] was 0% and the “Population Pyknosed Nuclei (%)” value [10] was 4%. The “Population Tubulin-Different-Phenotype (%)” value [10] was 17%, the “Total Cell Count” value [10] was 87 and the “Population Apoptotic (%)” value [11] was 92%. The “Population Fragmented Nuclei (%)” value [11] was 40%, the “Population Healthy Nuclei (%)” value [11] was 8% and the “Population Hoechst High Intensity Objects (%)” value [11] was 30%. For the same compound, the “Population Membrane Permeable-Phenotype (%)” value [11] was 33%, the “Population Mitochondria Different-Phenotype (%)” value [11] was 50% and the “Population Mitotic Cells (%)” value [11] was 7%. The “Population Normal (%)” value [11] was 69%, the “Population Pyknosed Nuclei (%)” value [11] was 51% and the “Population Tubulin-Different-Phenotype (%)” value [11] was 33%. For the same compound, the “Total Cell Count” value [11] was 146, the “Population Apoptotic (%)” value [12] was 85% and the “Population Fragmented Nuclei (%)” value [12] was 24%. For the same compound, the “Population Healthy Nuclei (%)” value [12] was 49%, the “Population Hoechst High Intensity Objects (%)” value [12] was 20% and the “Population Membrane Permeable-Phenotype (%)” value [12] was 80%. The “Population Mitochondria Different-Phenotype (%)” value [12] was 84%, the “Population Mitotic Cells (%)” value [12] was 14% and the “Population Normal (%)” value [12] was 79%. For the same compound, the “Population Pyknosed Nuclei (%)” value [12] was 26%, the “Population Tubulin-Different-Phenotype (%)” value [12] was 76% and the “Total Cell Count” value [12] was 104.
